From ChEMBL document CHEMBL3272032, “Antifolate studies. Activities of 40 potential antimalarial compounds against sensitive and chlorguanide triazine resistant strains of folate-requiring bacteria and Escherichia coli” (J Med Chem, 1977)
Calls of active or inactive are those of the source. The calls are words filed in the database; no cut-off is given here.

How the values were obtained:
[1] = system: Enterococcus faecium; assay: Antibacterial activity against chlorguanide triazine-resistant Streptococcus faecium ATCC 8043 assessed as reduction in growth in presence of 0.002 ug/ml folic acid; format: functional, organism-based
How it was run: (§1)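 Folate-requiring strains grown in medium with folic acid, 0.002 µg/ml for S. faecium and 0.001 µg/ml for L. casei; P. cerevisiae given folinic acid, 0.001 µg/ml. Resistant substrains came from serial transfer in rising chlorguanide triazine, and the most resistant were used. Compounds tested up to 1000 µg/ml, or 100 µg/ml when supply was limited. Growth read as Klett turbidity; IC50 is the µM concentration giving 50% growth inhibition.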

[2] = system: Lacticaseibacillus casei; assay: Antibacterial activity against sensitive Lactobacillus casei ATCC 7469 assessed as reduction in growth in presence of 0.001 ug/ml folic acid; format: functional, organism-based
How it was run: (§2)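 Folate-requiring strains in the medium of the earlier assay method. Folic acid was 0.002 μg/ml for S. faecium and 0.001 μg/ml for L. casei. Turbidity read on a Klett-Summerson colorimeter. IC50 is the micromolar concentration reducing growth to 50% of control. Top concentration was 1000 μg/ml, or 100 μg/ml if supply was limited.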

[3] = system: Lacticaseibacillus casei; assay: Antibacterial activity against chlorguanide triazine-resistant Lactobacillus casei ATCC 7469 assessed as reduction in growth in presence of 0.001 ug/ml folic acid; format: functional, organism-based; how it was run: as §1
[4] = system: Pediococcus; assay: Antibacterial activity against sensitive Pediococcus cerevisiae ATCC 808 assessed as reduction in growth in presence of 0.001 ug/ml folinic acid; format: functional
How it was run: (§3)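 P. cerevisiae grown with folinic acid at 0.001 μg/ml in the earlier-described medium. Turbidity read on a Klett-Summerson colorimeter. IC50 is the micromolar concentration reducing growth to 50% of control. Top concentration was 1000 μg/ml, or 100 μg/ml when supply was limited.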

[5] = system: Pediococcus; assay: Antibacterial activity against chlorguanide triazine-resistant Pediococcus cerevisiae ATCC 808 assessed as reduction in growth in presence of 0.001 ug/ml folinic acid; format: functional; how it was run: as §1
[6] = system: Escherichia coli; assay: Antibacterial activity against sensitive Escherichia coli ATCC 10536 assessed as reduction in growth in presence of p-aminobenzoic acid; format: functional, organism-based
How it was run: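 Reversal test. Drug inhibition was challenged with PABA in Sahyun et al. medium plus 0.6% acid-hydrolyzed casein. Growth read as turbidity on a Klett-Summerson colorimeter. Scored as reversal or nonreversal of the drug inhibition.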

[7] = system: Plasmodium berghei; assay: Antimalarial activity against Plasmodium berghei infected in sc dosed mouse assessed as active dose required to increase of 100% in mean survival time; format: functional; details: read-out: MED
How it was run: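 Mice received a standard blood-induced P. berghei inoculum and were then treated with one subcutaneous dose of compound suspended in peanut oil. The minimum active dose is the lowest dose that raised mean survival time by 100%.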

[8] = system: Plasmodium berghei; assay: Antimalarial activity against Plasmodium berghei infected in sc dosed mouse assessed as dose required to survivors for period of 60 days; format: functional
How it was run: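 Mice infected with a blood-induced P. berghei inoculum were given one subcutaneous dose in peanut oil. Survivors at 60 days counted as cured. The minimum curative dose is the lowest dose that cured any mouse.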

[9] = system: Enterococcus faecium; assay: Antibacterial activity against sensitive Streptococcus faecium ATCC 8043 assessed as reduction in growth; format: functional, organism-based; how it was run: as §1
[10] = system: Enterococcus faecium; assay: Antibacterial activity against chlorguanide triazine-resistant Streptococcus faecium ATCC 8043 assessed as reduction in growth; format: functional, organism-based; how it was run: as §1
[11] = system: Enterococcus faecium; assay: Fold increase in resistance, ratio of IC50 for chlorguanide triazine-resistant Streptococcus faecium ATCC 8043 to IC50 for sensitive Streptococcus faecium ATCC 8043; format: functional
How it was run: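 Resistant S. faecium substrain raised by serial transfer in increasing chlorguanide triazine. IC50 (µM, 50% growth inhibition by turbidity) was found for resistant and parent strains in folic acid (0.002 µg/ml) medium. Fold increase taken as IC50 resistant / IC50 sensitive.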

[12] = system: Lacticaseibacillus casei; assay: Antibacterial activity against sensitive Lactobacillus casei ATCC 7469 assessed as reduction; format: functional, organism-based; how it was run: as §1
[13] = system: Lacticaseibacillus casei; assay: Antibacterial activity against chlorguanide triazine-resistant Lactobacillus casei ATCC 7469 assessed as reduction in growth; format: functional, organism-based; how it was run: as §1
[14] = system: Lacticaseibacillus casei; assay: Fold increase in resistance, ratio of IC50 for chlorguanide triazine-resistant Lactobacillus casei ATCC 7469 to IC50 for sensitive Lactobacillus casei ATCC 7469; format: functional
How it was run: (§4)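 Resistant substrains were made by serial transfer in rising concentrations of cycloguanil, and the most resistant isolate of each organism was used. Both strains were assayed turbidimetrically under identical conditions. FIR = IC50 of the resistant strain divided by IC50 of the sensitive parent.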

[15] = Antibacterial activity against sensitive Pediococcus cerevisiae ATCC 808 assessed as reduction; format: functional; how it was run: as §3
[16] = Antibacterial activity against chlorguanide triazine-resistant Pediococcus cerevisiae ATCC 808 assessed as reduction in growth; format: functional; how it was run: as §1
[17] = system: Pediococcus; assay: Fold increase in resistance, ratio of IC50 for chlorguanide triazine-resistant Pediococcus cerevisiae ATCC 808 to IC50 for sensitive Pediococcus cerevisiae ATCC 808; format: functional; how it was run: as §4
[18] = system: Escherichia coli; assay: Antibacterial activity against sensitive Escherichia coli ATCC 10536 assessed as reduction in growth; format: functional, organism-based
How it was run: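 Growth inhibition in Sahyun et al. medium plus 0.6% acid-hydrolyzed casein. Growth read as turbidity on a Klett-Summerson photoelectric colorimeter. IC50 is the micromolar concentration giving 50% growth inhibition. Top concentration was 1000 μg/ml, or 100 μg/ml when compound was limited.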

[19] = system: Enterococcus faecium; assay: Antibacterial activity against sensitive Streptococcus faecium ATCC 8043 assessed as reduction in growth in presence of 0.002 ug/ml folic acid; format: functional, organism-based; how it was run: as §2

SMILES	inhibition [1]	inhibition [2]	inhibition [3]	inhibition [4]	inhibition [5]	inhibition [6]	minimal effective dose [7]	MCD [8]	IC50 [9]	IC50 [10]	Ratio IC50 [11]	IC50 [12]	IC50 [13]	Ratio IC50 [14]	IC50 [15]	IC50 [16]	Ratio IC50 [17]	IC50 [18]	inhibition [19]
Nc1nc(N)c2cc(Oc3cc(Cl)cc(Cl)c3)ccc2n1	inactive	inactive	inactive	inactive	inactive	Active	320 mg/kg	640 mg/kg	9 nM	1300 nM	144	250 nM	40 nM	0.16	120 nM	1400 nM	11.7	2000 nM	inactive
Nc1nc(N)c2cc(Sc3ccc(Cl)cc3)ccc2n1	inactive	inactive	inactive	inactive	inactive	Active	5 mg/kg	40 mg/kg	1 nM	180 nM	180	28 nM	10 nM	0.36	28 nM	400 nM	14.3	400 nM	inactive
Nc1ncc(Cc2ccc3c(c2)OCO3)c(N)n1	inactive	inactive	inactive	inactive	inactive	Active	640 mg/kg	640 mg/kg	250 nM	24200 nM	96.8	940 nM	250 nM	0.27	12300 nM	90100 nM	7.3	45000 nM	inactive
N=C(N)N/N=C(\c1ccc(F)cc1)c1ccc(C(F)(F)F)cc1	Active	Active	Active	Active	Active	Active	40 mg/kg	160 mg/kg	64000 nM	35000 nM	0.6	31000 nM	30000 nM	1	22000 nM	21000 nM	1	17000 nM	Active
CC(C)c1nc2nc(N)nc(N)c2nc1C(C)C	inactive	inactive	inactive	inactive	inactive	Active	640 mg/kg	640 mg/kg	5 nM	300 nM	60	3200 nM	500 nM	0.16	70 nM	500 nM	7	8100 nM	inactive
